Data published in PubChem BioAssay AID588760 (Johns Hopkins Ion Channel Center, 2011).
The source made the active and inactive calls.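 The calls were made as follows: active = fitted dose response curve and peak inhibition of the Kir2.1 potassium channel above 30% at some dose; inactive = no dose response or no inhibition at any dose.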

Molecular target: Inward rectifier potassium channel 2 (Mus musculus) (UniProt P35561)
Test: Kir2.1 channel inhibition, specificity check, SAR follow-up, selectivity assay for KCNK9 inhibitor project, cell-based, FluxOR thallium flux, CRC round 3 (AID 588760)
Settings: Kir2.1-expressing cells, 20 min; series mostly up to 30 µM
Outline: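 System: FluxOR-loaded Kir2.1 HEK293 cells / Probe or stimulus: potassium sulfate plus thallium sulfate stimulus, 5x stock 25/7 mM / Compound: 10-concentration dilution series per compound / Schedule: dye loading 90 min RT, compound 20 min RT pre-stimulus / Measured by: kinetic thallium-flux fluorescence, 10 s baseline, 110 s post-stimulus / Replicates: two or more replicates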

Sequence of Inward rectifier potassium channel 2 (Mus musculus) (P35561 whole entry, looked up): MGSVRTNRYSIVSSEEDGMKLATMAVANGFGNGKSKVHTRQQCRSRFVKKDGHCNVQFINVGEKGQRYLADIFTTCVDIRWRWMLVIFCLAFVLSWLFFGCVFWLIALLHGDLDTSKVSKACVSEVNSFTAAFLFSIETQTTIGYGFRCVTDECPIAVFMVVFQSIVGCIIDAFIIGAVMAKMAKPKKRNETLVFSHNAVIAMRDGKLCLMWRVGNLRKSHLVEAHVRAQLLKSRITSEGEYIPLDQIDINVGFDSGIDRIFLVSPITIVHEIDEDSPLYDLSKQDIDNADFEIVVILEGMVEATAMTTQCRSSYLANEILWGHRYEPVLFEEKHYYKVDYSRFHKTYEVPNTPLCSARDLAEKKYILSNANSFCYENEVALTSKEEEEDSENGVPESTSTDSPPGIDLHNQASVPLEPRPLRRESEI

outcome, inactive:
CC(CC1CC2CCC1C2)n1c(-c2ccco2)n[nH]c1=S (stereo unspecified)
CC(C1CC2CCC1C2)n1c(-c2ccco2)nnc1C(F)(F)F (stereo unspecified)
CC(C1CC2CCC1C2)n1c(-c2ccco2)n[nH]c1=O (stereo unspecified)
CC(C1CC2CCC1C2)n1c(-c2cccc(F)c2)n[nH]c1=S (stereo unspecified)
CC(C1CC2CCC1C2)n1c(-c2cccn2C)n[nH]c1=S (stereo unspecified)
COc1cc(OC)cc(-c2n[nH]c(=S)n2C(C)C2CC3CCC2C3)c1 (stereo unspecified)
CSc1nnc(-c2ccco2)n1C(C)C1CC2CCC1C2 (stereo unspecified)
CC(C1C2CCC1CC2)n1c(-c2ccco2)n[nH]c1=S (stereo unspecified)
CC(C1CCCCC1)n1c(-c2ccco2)n[nH]c1=S (stereo unspecified)
CC(C1CC2CCC1C2)n1c(-c2cccc(N(C)C)c2)n[nH]c1=S (stereo unspecified)
CC(C1CC2CCC1C2)n1c(-c2ccccc2F)n[nH]c1=S (stereo unspecified)
COc1ccccc1C(=O)Nc1cc(NC(=O)c2ccccc2C(C)C)ccc1F
CC(C1CC2CCC1C2)n1c(-c2ccc(N(C)C)cc2)n[nH]c1=S (stereo unspecified)
COc1cccc(Cc2n[nH]c(=S)n2C(C)C2CC3CCC2C3)c1 (stereo unspecified)
CC(C1CC2CCC1C2)n1c(SCC#N)nnc1-c1cccs1 (stereo unspecified)
CC(C1CC2CCC1C2)n1c(SCc2ccccc2)nnc1-c1ccco1 (stereo unspecified)
CC(C1CC2CCC1C2)n1c(-c2cccnc2)n[nH]c1=S (stereo unspecified)
CC(NC(=O)c1ccco1)C1CC2CCC1C2 (stereo unspecified)
CC(C1CC2CCC1C2)n1c(SCC(=O)c2ccccc2)nnc1-c1ccco1 (stereo unspecified)
COc1cccc(C(=O)CSc2nnc(-c3ccco3)n2C(C)C2CC3CCC2C3)c1 (stereo unspecified)
CC(C1CC2CCC1C2)n1c(SCC(=O)c2ccc3c(c2)OCO3)nnc1-c1ccco1 (stereo unspecified)
